Compounds with a hit are over-represented: about 3.1% of the library has one in this group of screens.
OX1R antag-1: antagonists of human orexin 1 receptor (OX1R) | OX1R-expressing cells, FRET antagonist read-out | inhibition, % at 6.6 µM | 330,000 tested, 1.8% active; in the data active = inhibition mostly above about 38%, no sharp cut-off; inactive = mostly below about 40%
GalR3 antagonist: GalR3 antagonists in HEK293 cells, primary screen, cell-based, fluorescence readout | Galanin receptor type 3 (Homo sapiens), O60755 | HEK293 GalR3-CNG cAMP membrane potential fluorescence; galR3 body fused to GalR1 C-terminus | inhibition, % at 3 µM | 360,000 tested, 0.44% active;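 active = inhibition above the screen-wide average plus 3 SD, cut at about 13% in these data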;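 note: forskolin and galanin both at EC90 stimulate the cells; cAMP rise reported by CNG channel membrane potential dye signal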
Target sequence (O60755 1-299 limits assumed): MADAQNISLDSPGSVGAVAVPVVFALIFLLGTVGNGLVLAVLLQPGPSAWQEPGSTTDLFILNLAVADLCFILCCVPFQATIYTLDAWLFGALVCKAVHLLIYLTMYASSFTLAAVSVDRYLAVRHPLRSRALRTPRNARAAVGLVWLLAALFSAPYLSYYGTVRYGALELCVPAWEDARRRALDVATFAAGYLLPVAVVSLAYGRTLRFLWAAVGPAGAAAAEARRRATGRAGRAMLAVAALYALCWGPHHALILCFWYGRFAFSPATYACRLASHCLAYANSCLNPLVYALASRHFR
CHO parental Ca: ATP-evoked calcium signal inhibitors, parental CHO, primary screen, counter-screen for OX1R antagonist project, cell-based, fluorescence, Fluo-8 calcium dye; parental CHO-K1, ATP-induced calcium, Fluo-8 fluorescence; inhibition, % at 5.6 µM; 330,000 tested, 0.63% active;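 active = inhibition above that plate's mean sample inhibition plus 3 SD, cut at about 26% in these data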
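Assay system – parental CHO cells · Reagent – ATP stimulus · Detection – intracellular calcium via Fluo-8 no-wash fluorescent dye · Evaluation – percent inhibition of ATP-evoked calcium rise, normalized to controls · Controls – ATP wells versus no-ATP DMSO wells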
OX1R antag-2: OX1R (HCRTR1) antagonists, primary screen, fluorescence, CHO/OX1R cells, Fluo-8 calcium, orexin A; Orexin/Hypocretin receptor type 1 (Homo sapiens), O43613; Fluo-8 calcium fluorescence; inhibition, % at 5 µM; 330,000 tested, 0.43% active; AID 434989, 2010;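 active = inhibition above its plate's threshold, mean inhibition of all tested compounds on the plate plus 3 SD, cut at about 37% in these data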
GPR7 antag: GPR7 receptor antagonists, primary screen, cell-based, fluorescence, single concentration | GPR7-expressing cells, fluorescence antagonist assay | 290,000 tested, 1.1% active | inhibition, % at 4.4 µM | Neuropeptides B/W receptor type 1 (Homo sapiens), P48145 | AID 1861, 2009; in the data active = inhibition above about 16%, passing the limit was not always enough;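 note: cells stimulated with the agonist NPW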
Target sequence (P48145 whole entry, looked up): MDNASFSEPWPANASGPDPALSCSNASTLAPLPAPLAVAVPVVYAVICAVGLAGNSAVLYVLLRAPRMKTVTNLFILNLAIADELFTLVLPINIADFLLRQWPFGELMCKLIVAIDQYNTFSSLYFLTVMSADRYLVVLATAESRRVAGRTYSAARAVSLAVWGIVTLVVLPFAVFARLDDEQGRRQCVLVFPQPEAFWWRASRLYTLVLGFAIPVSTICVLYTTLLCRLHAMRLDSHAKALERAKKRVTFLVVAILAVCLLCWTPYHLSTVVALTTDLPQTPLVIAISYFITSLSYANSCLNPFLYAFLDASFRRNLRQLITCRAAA
OX1R HTRF conf: OX1R (HCRTR1) antagonists, confirmation, cell-based, HTRF; shares compounds with OX1R antag-1; OX1R-expressing cells, HTRF antagonist assay; inhibition, % at 6.6 µM; 1,800 tested, 49% active; in the data active = inhibition above about 55%;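 note: CHO cells expressing OX1R stimulated with orexin A at about EC80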
CHO-K1 HTRF: signal inhibition in parental CHO-K1 cells, counter-screen for OX1R antagonist project, cell-based, HTRF; shares compounds with OX1R antag-1; HTRF counterscreen; inhibition, % at 6.6 µM; 1,800 tested, 48% active; AID 493232, 2011; in the data active = inhibition above about 17%
Each line names hits and unclear results; the compound was inactive in the other large screens (follow-up assays come after a bar, where shown).

Cc1ccc(C(O)c2ncc(-c3ccccc3C(F)(F)F)[nH]2)cc1F (centres undefined)	none (no result: OX1R antag-1, CHO parental Ca, OX1R antag-2, GPR7 antag)
Nc1c(-c2ccccc2)nc(Cl)nc1-c1ccccc1	none
O=C1NCCN1c1ncc([N+](=O)[O-])s1	OX1R antag-1 81.7 (no result: GPR7 antag) | OX1R HTRF conf 62.6 | CHO-K1 HTRF 87.9
Cc1nc(N2CCOCC2)c2c(C)c(C(=O)Nc3ccccc3Cl)sc2n1	none
CC(C)(C)C(=O)N1CCN(c2ccc(NC(=O)c3ccc([N+](=O)[O-])o3)cc2)CC1	OX1R antag-1 78.2 | OX1R HTRF conf inactive | CHO-K1 HTRF inactive
CC(=O)Nc1ccc(Nc2cc(N(C)C)c3nonc3c2[N+](=O)[O-])cc1	none (no result: OX1R antag-1, CHO parental Ca, OX1R antag-2)
CCN(CC)c1ccc(N=Nc2nn(C)c(C)c2[N+](=O)[O-])cc1	OX1R antag-1 88.2 | OX1R HTRF conf inactive | CHO-K1 HTRF 29.3
CCCn1nc(NS(=O)(=O)c2cccc3nonc23)c2cc3cc(C)ccc3nc21	none
O=C(O)/C=C/C(O)c1ccc(Cl)cc1 (centres undefined)	none (no result: GalR3 antagonist, GPR7 antag)
Nc1ncc(-c2ccc([N+](=O)[O-])cc2)cn1	OX1R antag-1 104.6 | OX1R HTRF conf inactive | CHO-K1 HTRF 41.5
O=C1C(Cl)=C(NCc2cccnc2)C(=O)c2ccccc21	OX1R antag-1 83.8 | OX1R HTRF conf 65.9 | CHO-K1 HTRF 98.0
Cc1ccc(C)n1-c1ccc(N(C)C)cc1	none
COc1ccccc1-c1cnc(C(O)c2cccc(CN3CCCCC3)c2)[nH]1 (centres undefined)	none (no result: OX1R antag-1, CHO parental Ca, OX1R antag-2, GPR7 antag)
CC1CC(C)CN(C(=O)c2ccc(S(=O)(=O)N3CCCC3)cc2)C1 (centres undefined)	none
COc1ccc(CNc2nc(-c3ccccc3)nc3ccccc23)cc1OC	OX1R antag-1 85.0 | OX1R HTRF conf 67.7 | CHO-K1 HTRF inactive
O=[N+]([O-])c1ccccc1S(=O)(=O)Nc1ccc(S(=O)(=O)N2CCOCC2)cc1	none
Cc1cccc(-n2nc([N+](=O)[O-])c(=NC3CCN(Cc4ccccc4)CC3)n2O)c1	OX1R antag-1 83.3 | OX1R HTRF conf inactive | CHO-K1 HTRF 42.1
O=C(C[n+]1cccc(O)c1)NCc1ccc(Cl)cc1	none
COc1cc2ccccc2cc1C(=O)Nc1ccccc1Cl	none
Cc1c(C(=O)N2CCC[C@H]2CO)oc2c(F)cccc12	none
O=C(Nc1ccc([N+](=O)[O-])cc1)C(=O)Nc1cccc(C(=O)O)c1	OX1R antag-1 79.5 | OX1R HTRF conf inactive | CHO-K1 HTRF 31.8
O=[N+]([O-])c1ccc(COc2cccnc2)cc1	none
Cc1ccccc1CNC(=O)c1ccccc1NS(C)(=O)=O	OX1R antag-1 105.3 | OX1R HTRF conf inactive | CHO-K1 HTRF inactive
COc1ccc(NC(=O)/C=C/c2c(Cl)nc3ccccn23)cc1	OX1R antag-1 111.2 | OX1R HTRF conf 95.9 | CHO-K1 HTRF 16.9
NC(=O)CSc1ncc(-c2ccc([N+](=O)[O-])cc2)[nH]1	OX1R antag-1 80.5 | OX1R HTRF conf inactive | CHO-K1 HTRF 33.5
COc1ccccc1NC(=O)Cn1nnc(-c2ccccc2NS(=O)(=O)c2ccccc2)n1	none
CC1(C)CC(=O)c2cc(N=C/C(C(=O)c3ccccc3)=C(\O)c3ccccc3)c(=O)oc2C1	none
COc1ccc(C2=CC(=O)CC(C)(C)C2=O)cc1	none (no result: OX1R antag-1, CHO parental Ca, OX1R antag-2, GPR7 antag)
Cc1cccc2c3nc4ccccc4nc3n(C)c12	OX1R antag-1 81 | OX1R HTRF conf 92 | CHO-K1 HTRF inactive
O=C1c2cccc3cccc(c23)C(=O)N1c1ccccn1	OX1R antag-1 98.6 | OX1R HTRF conf 61.2 | CHO-K1 HTRF 60.3
CCOC(=O)COc1ccc2c(c1)C(=O)CC1(CCN(C(C)=O)CC1)O2	none
Cc1ccccc1OCc1nnc2c3cnn(C)c3ncn12	none
NC(=O)[C@H]1CC2(CC(c3cccc(NC(=O)[C@H]4CCC(=O)N4)c3)=NO2)CN1C(=O)c1cc([N+](=O)[O-])cc([N+](=O)[O-])c1 (some centres undefined)	OX1R antag-1 91.2 (no result: GPR7 antag) | OX1R HTRF conf inactive | CHO-K1 HTRF 57.3
CCCn1cnc2cc(NC(=O)c3ccco3)ccc21	OX1R antag-1 93.9 | OX1R HTRF conf inactive | CHO-K1 HTRF inactive
C/C(=N/NC(=O)c1sc(NS(=O)(=O)c2ccc(C)cc2)nc1C)c1sc(N)nc1C	none
Cc1c(NC(=O)C(C)OC(=O)CCc2c[nH]c3ccccc23)c(=O)n(-c2ccccc2)n1C (centres undefined)	none (no result: GPR7 antag)
COc1ccc(C(=O)NCCN2C(=O)S/C(=C\c3cccnc3)C2=O)c(OC)c1OC	OX1R antag-1 82.2 | OX1R HTRF conf 57.8 | CHO-K1 HTRF 23.6
CCOC(=O)C1=CN(C(C)C)CCC1=O	none (no result: OX1R antag-1, CHO parental Ca, OX1R antag-2, GPR7 antag)
CCSc1ccc([C@@H]2[C@H]3C(=O)N(CC)C(=O)[C@H]3[C@]3(C(=O)OC)CCCCN23)cc1OC	OX1R antag-1 84.5 (no result: GalR3 antagonist, GPR7 antag) | OX1R HTRF conf 76.0 | CHO-K1 HTRF inactive
COc1ccc(N2CCN(C(=O)c3ccc(CNS(=O)(=O)c4ccc(C)cc4)cc3)CC2)cc1	none
CCOC(=O)c1nn(-c2ccccc2)c(=O)c(C#N)c1C	OX1R antag-1 145.4 | OX1R HTRF conf inactive | CHO-K1 HTRF 81.0
Cc1nc2c(C(=O)Nc3ccc(N4CCCC(O)C4)cc3)snc2c(=O)[nH]1 (centres undefined)	OX1R antag-1 94.8 | OX1R HTRF conf inactive | CHO-K1 HTRF 58.7
Cc1ccc(Oc2c(C(N)=O)cc([N+](=O)[O-])cc2[N+](=O)[O-])cc1	OX1R antag-1 104.6 | OX1R HTRF conf 79.6 | CHO-K1 HTRF 76.5
CCOC(=O)C1Nc2ccccc2C2C(O)C(O)CC12 (centres undefined)	OX1R antag-1 83.2 (no result: GPR7 antag) | OX1R HTRF conf inactive | CHO-K1 HTRF 19.8
Cc1c(NC(=O)CN2C(=O)C(=O)c3ccccc32)c(=O)n(-c2ccccc2)n1C	OX1R antag-1 80.3 | OX1R HTRF conf inactive | CHO-K1 HTRF 50.9
O=C(N/N=C/c1cc([N+](=O)[O-])ccc1N1CCNCC1)c1ccc([N+](=O)[O-])cc1	OX1R antag-1 77.7 | OX1R HTRF conf inactive | CHO-K1 HTRF 68.8
O=C(N/N=C/c1cccc([N+](=O)[O-])c1)c1cnccn1	OX1R antag-1 106.3 | OX1R HTRF conf inactive | CHO-K1 HTRF 61.0
CCN(Cc1ccccc1)C(=O)COC(=O)c1cc(S(=O)(=O)Nc2c(C)n(C)n(-c3ccccc3)c2=O)ccc1C	OX1R antag-1 80.8 | OX1R HTRF conf 74.4 | CHO-K1 HTRF inactive
CC1CCN(S(=O)(=O)CCNC(=O)c2ccccc2)CC1	OX1R antag-1 88.9 (no result: GPR7 antag) | OX1R HTRF conf inactive | CHO-K1 HTRF inactive
COc1cc(C(c2c(C)[nH][nH]c2=O)c2c(C)[nH][nH]c2=O)cc([N+](=O)[O-])c1O	OX1R antag-1 78.0 | OX1R HTRF conf inactive | CHO-K1 HTRF 43.9
O=[n+]1cc(-c2ccccc2)n([O-])c2c1CCCCC2	none

From PubChem
